Reference: ChEMBL document CHEMBL1126160, “Synthesis and structure-activity relationships of 7-diazabicycloalkylquinolones, including danofloxacin, a new quinolone antibacterial agent for veterinary medicine” (J Med Chem, 1992)
In brackets after ≈: the same amount, converted by molar mass.

Assays:
Type in all cases: functional
[1] = test system: Escherichia coli; assay: Escherichia coli DNA cleavage endpoint value which is the minimum amount required (in micro g/mL) to induce detectable cleavage of supercoiled pBR322 substrate to linear form (gyrase); conditions: read-out: MIC
How it was run: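 DNA gyrase A and B subunits were purified from E. coli overproducers. About 2 units of holoenzyme were incubated with pBR322 in Tris-HCl pH 7.5 containing MgCl2, spermidine, DTT, 0.2 mM ATP, BSA and tRNA. Drug was added as 2-fold serial dilutions, and reactions ran for 60 min at 25 °C. Reactions were stopped with SDS and proteinase K, then run on agarose and stained with ethidium. The endpoint was the lowest concentration giving detectable linear DNA.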

[2] = In vitro antibacterial activity against Aerobically grown Pasteurella haemolytica (59B018); conditions: Mannheimia haemolytica
How it was run: (§1)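 Agar dilution MICs. Aerobic strains were tested on brain heart infusion agar and incubated aerobically at 37 °C for 18–20 h.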

[3] = test system: Staphylococcus aureus; assay: In vitro antibacterial activity against aerobically grown Staphylococcus aureus (54B004); how it was run: as §1
[4] = test system: Phocaeicola vulgatus; assay: In vitro antibacterial activity against anaerobically grown Bacteroides vulgatus (78D029)
How it was run: (§2)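 Agar dilution MICs. Anaerobic strains were tested on tryptose agar with 5% bovine blood and incubated 48 h at 39 °C in an anaerobe chamber under N2/CO2/H2 (80:10:10).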

[5] = In vitro evaluation for antibacterial activity against anaerobically grown Treponema hyodysenteriae (94A007); conditions: Brachyspira hyodysenteriae
[6] = test system: Trueperella pyogenes; assay: In vitro antibacterial activity against anaerobically grown Actinomyces pyogenes (14D002); how it was run: as §2
[7] = test system: Actinobacillus pleuropneumoniae; assay: In vitro antibacterial activity against anaerobically grown Actinobacillus pleuropneumoniae ([…]); how it was run: as §2
[8] = test system: Pasteurella multocida; assay: In vitro antibacterial activity against aerobically grown Pasteurella multocida (59A006); how it was run: as §1
[9] = test system: Salmonella enterica; assay: In vitro antibacterial activity against aerobically grown Salmonella choleraesuis (58B015)
[10] = test system: Escherichia coli; assay: In vitro antibacterial activity against aerobically grown Escherichia coli (51A538); how it was run: as §1
[11] = test system: Clostridium perfringens; assay: microbe, parasite or virus in culture
[12] = test system: Bordetella bronchiseptica; assay: In vitro antibacterial activity against aerobically grown Bordetella bronchiseptica (73A009); how it was run: as §1

| SMILES | minimum concentration inducing gyrase-mediated DNA cleavage [1] [µg/mL] | MIC [2] [µg/mL] | MIC [3] [µg/mL] | MIC [4] [µg/mL] | MIC [5] [µg/mL] | MIC [6] [µg/mL] | MIC [7] [µg/mL] | MIC [8] [µg/mL] | MIC [9] [µg/mL] | MIC [10] [µg/mL] | MIC [11] [µg/mL] | MIC [12] [µg/mL] |
| --- | --- | --- | --- | --- | --- | --- | --- | --- | --- | --- | --- | --- |
| CN1[C@@H]2CCC[C@H]1CN(c1cc3c(cc1F)c(=O)c(C(=O)O)cn3C1CC1)C2.Cl | 1.56 | 0.2 | 0.2 | 1.56 | > 3.13 | 3.13 | 0.1 | 0.05 | 0.39 | 0.39 | 0.39 | 1.56 |
| CN1[C@@H]2CC[C@H]1CN(c1cc3c(cc1F)c(=O)c(C(=O)O)cn3CCF)C2.Cl.O | 3.12 | 0.2 | 0.2 | 6.25 | 3.13 | – | 0.1 | 0.2 | 0.39 | 0.2 | 0.39 | 3.13 |
| CN1[C@@H]2CC[C@H]1CN(c1cc3c(cc1F)c(=O)c(C(=O)O)cn3-c1ccc(F)cc1)C2.Cl.O | – | 0.78 | 0.78 | 0.78 | 1.56 | > 3.13 | 0.78 | 0.2 | > 1.56 | 1.56 | 3.13 | > 1.56 |
| Cl.O.O=C(O)c1cn(CCF)c2c(F)c(N3CCN4CCC3CC4)c(F)cc2c1=O | 0.19 | < 0.05 | 0.78 | 6.25 | 6.25 | 3.13 | < 0.05 | 0.2 | 0.2 | 0.39 | 0.78 | 6.25 |
| C=Cn1cc(C(=O)O)c(=O)c2cc(F)c(N3CCN4CCC3CC4)cc21 | 0.39 | 0.05 (≈ 0.14 µM) | 0.2 (≈ 0.56 µM) | 3.13 (≈ 8.76 µM) | 0.39 (≈ 1.09 µM) | 3.13 (≈ 8.76 µM) | 0.02 (≈ 0.056 µM) | 0.05 (≈ 0.14 µM) | 0.1 (≈ 0.28 µM) | 0.1 (≈ 0.28 µM) | 0.2 (≈ 0.56 µM) | 1.56 (≈ 4.37 µM) |
| CN1C[C@@H]2C[C@H]1CN2c1c(F)cc2c(=O)c(C(=O)O)cn(C3CC3)c2c1F | 0.39 | < 0.05 | 0.1 (≈ 0.266 µM) | 3.12 (≈ 8.31 µM) | 1.56 (≈ 4.16 µM) | 0.78 (≈ 2.08 µM) | < 0.05 | < 0.05 | – | < 0.05 | 3.12 (≈ 8.31 µM) | 0.39 (≈ 1.04 µM) |
| CN1C[C@@H]2C[C@H]1CN2c1c(F)cc2c(=O)c(C(=O)O)cn(-c3ccc(F)cc3F)c2c1F | 0.78 | 0.1 (≈ 0.224 µM) | 0.2 (≈ 0.447 µM) | 1.56 (≈ 3.49 µM) | > 3.13 | 1.56 (≈ 3.49 µM) | 0.1 (≈ 0.224 µM) | 0.02 (≈ 0.0447 µM) | 0.39 (≈ 0.872 µM) | 0.2 (≈ 0.447 µM) | 0.39 (≈ 0.872 µM) | > 1.56 |
| CN1C2CC[C@@H]1CCN(c1cc3c(cc1F)c(=O)c(C(=O)O)cn3CCF)C2 | 3.12 | 1.56 (≈ 3.99 µM) | 0.78 (≈ 1.99 µM) | > 3.13 | > 3.13 | > 3.13 | 0.39 (≈ 0.996 µM) | 0.39 (≈ 0.996 µM) | > 1.56 | 1.56 (≈ 3.99 µM) | 1.56 (≈ 3.99 µM) | 1.56 (≈ 3.99 µM) |
| CN1[C@@H]2CC[C@H]1CN(c1c(F)cc3c(=O)c(C(=O)O)cn(C4CC4)c3c1Cl)C2 | 1.56 | 0.2 (≈ 0.493 µM) | 0.39 (≈ 0.961 µM) | 0.78 (≈ 1.92 µM) | > 3.13 | 3.13 (≈ 7.71 µM) | 0.2 (≈ 0.493 µM) | 0.05 (≈ 0.123 µM) | 0.78 (≈ 1.92 µM) | 0.39 (≈ 0.961 µM) | 0.78 (≈ 1.92 µM) | > 1.56 |
| CN1C2CC[C@@H]1CCN(c1nc3c(cc1F)c(=O)c(C(=O)O)cn3C1CC1)C2 | 3.12 | 0.39 (≈ 1.01 µM) | 0.78 (≈ 2.02 µM) | > 3.13 | 3.13 (≈ 8.1 µM) | > 3.13 | 0.2 (≈ 0.518 µM) | 0.1 (≈ 0.259 µM) | 0.78 (≈ 2.02 µM) | 0.39 (≈ 1.01 µM) | 0.78 (≈ 2.02 µM) | 0.78 (≈ 2.02 µM) |
| CNn1cc(C(=O)O)c(=O)c2cc(F)c(N3CCN4CCC3CC4)cc21 | 1.56 | 0.1 (≈ 0.277 µM) | 1.56 (≈ 4.33 µM) | > 25 | 3.13 (≈ 8.69 µM) | 6.25 (≈ 17.3 µM) | < 0.05 | 0.1 (≈ 0.277 µM) | 1.56 (≈ 4.33 µM) | 0.39 (≈ 1.08 µM) | 0.78 (≈ 2.16 µM) | 12.5 (≈ 34.7 µM) |
